From PubChem
A selection: hits, their analogues and other compounds. The true share with any hit is near 8.9%.
Dynein transport: dynein cargo transport inhibition | 3617.4 mouse cells, GR-EGFP nuclear translocation imaging; test concentration mostly 20 µM; stimulated with dexamethasone, 1 µM; hits give low values | z-score, hits read low | 220,000 compounds, 0.47% hits;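 active = plate z-score of nuclear minus cytoplasmic receptor signal below a set negative limit, without overly bright fluorescence or cell loss, cut at about -3.5 in these data, passing the limit was not always enough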;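 also: z-score of nuclear minus cytoplasmic ring GR-EGFP intensity difference per well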
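Buffer or medium: tet-free medium with charcoal-stripped serum / Also added: dexamethasone agonist, 1.0 µM final, for 30 min / Timing: induction 48 h, compound 1 h, agonist 30 min / Measured by: high-content fluorescence imaging after fixation / Read-out: nuclear-to-cytoplasmic GR-EGFP distribution per well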
b-catenin transl: modulators of beta-catenin nuclear translocation; 190,000 compounds, 0.3% hits; nuclear translocation activity, % at 5 µM; HeLa beta-catenin nuclear translocation, immunofluorescence imaging;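 active = nuclear translocation activity above 50% at 5 µM, with a well cell count of 50 or more; inconclusive = wells under 50 cells across six images, flagged as toxic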;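 also: per-cell ratio of nuclear to cytoplasmic median beta-catenin stain intensity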
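Assay system: human HeLa cells, native beta-catenin; doses: 5 µM primary, 0.02–20 µM confirmation; incubation: compound treatment 24 h, 37°C, 5% CO2; technique: fluorescence imaging of beta-catenin antibody stain plus DAPI; measure: % activation, nuclear-to-cytoplasmic median beta-catenin signal ratio per cell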
MT stabilize HCS: stabilizes microtubules in HeLa cells; % tubulin-high responders, % at 10 µM; AID 2205; HeLa tubulin immunostaining HCS, 24 h; share of cells brighter than vehicle mean+2SD; 200,000 compounds, 0.83% hits;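 active = plate Z-score above 3 for both tubulin-high and condensed-nucleus cell shares, with cell loss under 80%, at 10 µM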;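 also: anti alpha tubulin signal scored within the nucleus-defined area of each cell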
Lmaj promast: reduces viability of Leishmania major promastigotes | resazurin fluorescence viability | inhibition, % at 10 µM | 200,000 compounds, 9% hits; in the data active = inhibition above about 50%;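 also: promastigotes grown with compound for 44 hours at 28 °C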
HSV replic up: HSV replication enhancement; HSV replication augmentation in cells, fold increase; maximum fold increase; 220,000 compounds, 0.005% hits; AID 1956; in the data active = maximum fold increase above about 1.5; inconclusive = no clear call, values can overlap the other calls; tested in PC3 cells
Each line names hits and unclear results; the compound was inactive in the other large screens.

COc1cc(C(c2c(C)[nH][nH]c2=O)c2c(C)[nH][nH]c2=O)ccc1OCc1ccc([N+](=O)[O-])cc1	Lmaj promast 98
O=C(CN1CCOCC1)N/N=C/c1cc2ccccc2nc1Cl	none
Cc1ccc(Nc2cc(=O)oc3ccccc23)c(C)c1	MT stabilize HCS 27
FC(F)(F)c1cccc(NC(=S)NNC(=S)NCc2ccccc2)c1	none
CC(=O)Nc1ccc(CN2CCCC(CO)(Cc3cccc(Cl)c3)C2)cc1 (centres undefined)	none (no result: MT stabilize HCS, Lmaj promast)
CC(C)=C1SC(N2CCN(c3cccc(Cl)c3)CC2)=NC1=O	Lmaj promast 68 (no result: b-catenin transl)
COC(=O)C1=C(C)N(c2ccc(C)c(C)c2)/C(=C/c2cccs2)C1=O	Lmaj promast 82.5
COC(=O)CN1C(=S)N(Cc2ccccc2)C(=O)C1CC(=O)Nc1ccc(Br)cc1 (centres undefined)	Lmaj promast 88.3
COC(=O)c1ccccc1N1C(=O)[C@@H]2C(c3ccc(Br)cc3)=NO[C@@H]2C1=O	none (no result: b-catenin transl)
CCN(C(=O)c1cc2ccccc2o1)C12CC3CC(CC(C3)C1)C2	none
COc1cc(C(=O)O/N=C2\C=CC(=O)C(C)=C2)cc(OC)c1OC	Lmaj promast 101
CCOC(=O)N1CCN(S(=O)(=O)c2ccc3c(c2)CCN3C(=O)C2CCC2)CC1	none
CCOc1ccc(NS(=O)(=O)c2ccc(NC(=S)NC(=O)C(C)C)cc2)cc1	none
CCC(C)NC(=O)c1ccc2c(c1)N(Cc1ccccc1)C(=O)CS2 (centres undefined)	none
CSc1ncc(CN2CCN(C3CCN(C(C)C)CC3)C(CCO)C2)cn1 (centres undefined)	none
O=C(Nc1sc2c(c1-c1nc3ccccc3[nH]1)CCCC2)C1CCCC1	Lmaj promast 88
CCOC(=O)c1sc(-c2ccc(Br)cc2)cc1N	none
O=C(Sc1cccc2cccnc12)c1ccc(F)cc1	Lmaj promast 100.5
COc1cc(C(=O)NCCC(C)C)ccc1OCc1ccc(Cl)cc1Cl	Lmaj promast 97.1 (no result: b-catenin transl)
Cc1ccc(SCCOCCN2CCc3ccccc3C2)cc1	Lmaj promast 92
Fc1ccc(-c2csc3ncnc(Nc4ccc(N5CCOCC5)cc4)c23)cc1	Lmaj promast 65.5
CSc1nnc(-c2cccc(C)c2)n1N	none
O=C(OCC(=O)N1CCc2ccccc21)c1cccc(S(=O)(=O)N2CCCc3ccccc32)c1	Lmaj promast 98
C=CCN1C(=O)/C(=N/n2cnnc2)c2ccccc21	none
O=C(c1cccs1)N1CCCC(c2nc3c(nnn3Cc3ccccc3)c(=O)[nH]2)C1 (centres undefined)	none (no result: MT stabilize HCS, Lmaj promast)
S=c1[nH]nc(COc2ccccc2)n1/N=C/c1ccco1	none
Cc1cc(C)c(O)c(-c2cc(C(=O)NCc3ccccc3)[nH]n2)c1	Lmaj promast 52 (no result: b-catenin transl)
CCN(CC)CCCNC(=S)N(Cc1cccs1)Cc1cc2cc3c(cc2[nH]c1=O)OCCO3	none
COc1cc(/C=C2\CC/C(=C\c3cc(OC)c(OC)c(OC)c3)C2=O)cc(OC)c1OC	Lmaj promast 96 (no result: b-catenin transl)
Cc1ccc2c(c1)C(c1ccc(F)cc1)N(C(=O)C1CC1)CC(=O)N2 (centres undefined)	none (no result: b-catenin transl)
CN(C)CCN(C(=O)/C=C/c1cccs1)c1nc2c(F)cc(F)cc2s1	MT stabilize HCS 21, Lmaj promast 77 (no result: b-catenin transl)
Cc1ccc(NC2=Nc3ccccc3N3C2=Nc2c(c(C)nn2-c2ccccc2)C3c2ccc(O)c(O)c2)cc1 (centres undefined)	Lmaj promast 85.5 (no result: HSV replic up)
CCOC(=O)C1(Cc2ccccc2C(F)(F)F)CCN(C2CCC2)CC1	Lmaj promast 60.8
COc1cccc(/C=C/C(=O)NCc2cn3cc(Cl)ccc3n2)c1OC	none
CCCOC(=O)Nc1nc2ccccc2o1	none
COc1ccc(Cl)cc1S(=O)(=O)N1CCN(c2ccc(F)cc2)CC1	Lmaj promast 76.6
O=C(c1ccccc1)c1cc([N+](=O)[O-])ccc1N1CCCC1	none
CCOC(=O)CSc1nc(-c2ccccn2)ncc1OC	none
CC(C)C(=O)N1CCN(c2ccc(NC(=O)c3ccc([N+](=O)[O-])o3)cc2)CC1	Lmaj promast 99
COc1ccc(S(=O)(=O)N=C2C=C(C)C(=O)C(C)=C2)cc1	none
CCN(CC)CCNC(=O)c1cc2c(-c3ccc(Cl)cc3)nn(C)c2s1	Lmaj promast 100 (no result: b-catenin transl)
Cc1cc(OCCCCCN2CCCC2)ccc1Cl	Lmaj promast 99
CC1=C(C(=O)Nc2ccccc2)C(c2ccc(O)cc2)N2C(=O)CSC2=N1 (centres undefined)	none
COc1ccccc1OCCSc1nnc(C)n1-c1ccccc1	Lmaj promast 73 (no result: b-catenin transl)
COc1ccccc1CNC(=O)c1cn(C)c2ccc(S(=O)(=O)N3CCCCC3)cc2c1=O	none
CC(C)CC(NC(=O)CCl)c1ccccc1 (centres undefined)	none
C#CCN(C)CCCOc1ccc(Cl)cc1Cl	none
CCN1C(=O)c2ccccc2Sc2ccc(C(=O)NCCCN3CCOCC3)cc21	none
Cc1ccc(CN2CCc3c(OCC(=O)Nc4cccc(C)c4C)cccc3C2=O)cc1	Lmaj promast 97.0
O=C(Nc1nc2c(s1)CN(Cc1ccccc1)CC2)c1cccc(S(=O)(=O)N2CCc3ccccc32)c1	Lmaj promast 61.8
Cc1nn(C)c(C)c1/C=C(/C(=O)C(C)(C)C)n1cncn1	none (no result: MT stabilize HCS, Lmaj promast)
N#C/C(=C\c1c(Cl)cccc1Cl)c1nc2ccccc2[nH]1	none (no result: MT stabilize HCS, Lmaj promast)
C/C=C/c1ccc(OCCCNC(C)CC)c(OC)c1 (centres undefined)	none
CCCCC(CC)C(=O)Nc1ncc([N+](=O)[O-])s1 (centres undefined)	Lmaj promast 59
Cc1nc2ccccc2c(=O)n1/N=C/c1ccc2ccccc2c1O	none (no result: MT stabilize HCS, Lmaj promast)
CN1CCN(c2nc(-c3cccnc3)nc3ccccc23)CC1	none
C/C(=N\NC(N)=S)C1C2C3CC4C5CC(C42)C1C53 (centres undefined)	MT stabilize HCS 7.4, Lmaj promast 100
Cc1ccc(-c2nn3c(C)nnc3c3ccccc23)cc1S(=O)(=O)NC(C)c1ccccc1 (centres undefined)	Lmaj promast 99.4
Cc1ccc(Nc2nc(COC(=O)C3CC3)cs2)cc1	none
O=C(Nc1cccc(-c2csc(-c3ccccc3)n2)c1)c1cccs1	Lmaj promast 82.1
Cc1nc2ccc(-c3nc4ccccc4[nH]3)cc2[nH]1	none
CCn1c2ccccc2c2cc(C3N=C(N)Nc4nc5ccccc5n43)ccc21 (centres undefined)	none
COc1ccccc1NS(=O)(=O)c1cc(NC(=O)CC(C)(C)C)ccc1N1CCOCC1	Lmaj promast 98.3
O=C(CSc1nc(-c2ccco2)cc(C(F)(F)F)n1)NC1CCCC1	none (no result: b-catenin transl)
COc1ccc(/C=C2/CC/C(=C\c3ccc(OC)c(OC)c3OC)C2=O)c(OC)c1OC	none
CCN(CCCNC(=O)c1ccc(N2CCCC2=O)cc1)c1cccc(C)c1	Lmaj promast 79
